Experimental data reported in ChEMBL document CHEMBL3352109, “Synthesis and antifungal activity of substituted salicylaldehyde hydrazones, hydrazides and sulfohydrazides” (Bioorg Med Chem, 2014).
Converted amounts (≈) assume the structure as drawn. The source made the active and inactive calls. The rule behind the calls is not given here.

What was measured:
Candida albicans [1] = experiment: Antifungal activity against Candida albicans ATCC 10231 at 125 ug/ml by NCCLS method; type: functional, organism-based
Nakaseomyces glabratus [2] = experiment: Antifungal activity against Candida glabrata ATCC 48435 at 125 ug/ml by NCCLS method; type: functional, organism-based
Nakaseomyces glabratus [3] = experiment: Antifungal activity against Candida glabrata ATCC 48435 by NCCLS method; type: functional
How it was run: (§1)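 Broth dilution per NCCLS yeast reference method, in HEPES-buffered RPMI with 1% DMSO. MIC80 is the lowest concentration giving more than 80% growth inhibition versus positive (no-drug) controls. Read by visual scoring, not absorbance. Highest level tested 125 µg/mL.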

Candida albicans [4] = experiment: Antifungal activity against Candida albicans ATCC 10231 by NCCLS method; type: functional; how it was run: as §1

| Compound | Activity (Candida albicans [1]) | Activity (Nakaseomyces glabratus [2]) | MIC80 (Nakaseomyces glabratus [3]) | MIC80 (Candida albicans [4]) |
| --- | --- | --- | --- | --- |
| COc1ccc(O)c(/C=N/NS(=O)(=O)c2ccc3ccccc3c2)c1 | inactive | inactive | – | – |
| O=S(=O)(N/N=C/c1cc(Br)ccc1O)c1ccc(Br)cc1 | inactive | inactive | – | – |
| CC(C)(C)c1cccc(/C=N/Nc2ccc([N+](=O)[O-])cc2)c1O | – | – | inactive | inactive |
| O=[N+]([O-])c1ccc(N/N=C/c2cc(Cl)cc(Cl)c2O)cc1 | – | – | 62 µg/mL (≈ 190 µM) | inactive |
| O=[N+]([O-])c1ccc(N/N=C/c2cc(Cl)ccc2O)cc1 | – | – | 62 µg/mL (≈ 213 µM) | inactive |
| CC(C)(C)c1ccc(C(=O)N/N=C/c2ccccc2O)cc1 | – | – | 125 µg/mL (≈ 422 µM) | 4 µg/mL (≈ 13.5 µM) |
| O=S(=O)(N/N=C/c1cc(Cl)ccc1O)c1ccccc1 | inactive | inactive | – | – |
| Cc1ccc(O)c(/C=N/NC(=O)c2ccc(O)cc2)c1 | – | – | 1 µg/mL (≈ 3.7 µM) | inactive |
| O=C(N/N=C/c1ccc(/C=N/NC(=O)c2ccc([N+](=O)[O-])cc2)cc1)c1ccc([N+](=O)[O-])cc1 | – | – | inactive | inactive |
| COc1ccc(O)c(/C=N/NC(=O)c2ccc([N+](=O)[O-])cc2)c1 | – | – | 2 µg/mL (≈ 6.34 µM) | 125 µg/mL (≈ 396 µM) |
| O=C(N/N=C/c1cc([N+](=O)[O-])cc([N+](=O)[O-])c1O)c1ccccc1 | – | – | inactive | inactive |
| O=C(N/N=C/c1cc(Br)cc(Br)c1O)c1ccccc1 | – | – | 31 µg/mL (≈ 77.9 µM) | 8 µg/mL (≈ 20.1 µM) |
| O=[N+]([O-])c1ccc(O)c(/C=N/NS(=O)(=O)c2ccc3ccccc3c2)c1 | inactive | inactive | – | – |
| O=[N+]([O-])c1ccc(S(=O)(=O)N/N=C/c2cc(Cl)ccc2O)cc1 | inactive | inactive | – | – |
| O=C(N/N=C/c1cc([N+](=O)[O-])ccc1O)c1ccccc1 | – | – | 16 µg/mL (≈ 56.1 µM) | 16 µg/mL (≈ 56.1 µM) |
| O=C(N/N=C/c1cccc(Br)c1O)c1ccc([N+](=O)[O-])cc1 | – | – | 31 µg/mL (≈ 85.1 µM) | 31 µg/mL (≈ 85.1 µM) |
| O=C(N/N=C/c1cc(Br)ccc1O)c1ccc([N+](=O)[O-])cc1 | – | – | 2 µg/mL (≈ 5.49 µM) | 1 µg/mL (≈ 2.75 µM) |
| C(=N\Nc1ccccc1)/c1ccc(/C=N/Nc2ccccc2)cc1 | – | – | 125 µg/mL (≈ 398 µM) | inactive |
| O=C(N/N=C/c1cc(Br)cc(Br)c1O)c1ccc([N+](=O)[O-])cc1 | – | – | 125 µg/mL (≈ 282 µM) | 1 µg/mL (≈ 2.26 µM) |
| O=[N+]([O-])c1ccc(N/N=C/c2ccccc2O)cc1 | – | – | 4 µg/mL (≈ 15.5 µM) | 125 µg/mL (≈ 486 µM) |
| O=C(N/N=C/c1ccc(O)cc1O)c1ccccc1 | – | – | 1 µg/mL (≈ 3.9 µM) | 31 µg/mL (≈ 121 µM) |
| O=Cc1ccc(/C=N/Nc2ccc([N+](=O)[O-])cc2[N+](=O)[O-])cc1 | – | – | inactive | inactive |
| COc1ccc(O)c(/C=N/Nc2ccccc2)c1 | – | – | 31 µg/mL (≈ 128 µM) | 31 µg/mL (≈ 128 µM) |
| CC(C)(C)c1cccc(/C=N/Nc2ccccc2)c1O | – | – | inactive | inactive |

| Compound | Activity (Candida albicans [1]) | Activity (Nakaseomyces glabratus [2]) | MIC80 (Nakaseomyces glabratus [3]) | MIC80 (Candida albicans [4]) |
| --- | --- | --- | --- | --- |
| N/N=C/c1cc(Cl)cc(Cl)c1O | – | – | 62 µg/mL (≈ 302 µM) | 16 µg/mL (≈ 78 µM) |
| O=C(N/N=C/c1ccc(/C=N/NC(=O)c2ccccc2)cc1)c1ccccc1 | – | – | inactive | inactive |
| O=C(N/N=C/c1ccccc1O)c1ccccc1 [SALICYLALDEHYDE BENZOYL HYDRAZONE] | – | – | 1 µg/mL (≈ 4.16 µM) | 2 µg/mL (≈ 8.32 µM) |
| O=[N+]([O-])c1ccc(N/N=C/c2cc(Br)ccc2O)cc1 | – | – | inactive | inactive |
| N/N=C/c1cc(Br)cc(Br)c1O | – | – | 8 µg/mL (≈ 27.2 µM) | 16 µg/mL (≈ 54.4 µM) |
| Cc1ccc(O)c(/C=N/Nc2ccccc2)c1 | – | – | 8 µg/mL (≈ 35.4 µM) | 62 µg/mL (≈ 274 µM) |
| Cc1ccc(O)c(/C=N/Nc2ccc([N+](=O)[O-])cc2)c1 | – | – | inactive | inactive |
| COc1ccc(O)c(/C=N/NC(=O)c2ccc(O)cc2)c1 | – | – | 4 µg/mL (≈ 14 µM) | inactive |
| COc1ccc(O)c(/C=N/NC(=O)c2ccccc2)c1 | – | – | 0.5 µg/mL (≈ 1.85 µM) | 4 µg/mL (≈ 14.8 µM) |
| Cc1ccc(C)c(N/N=C/c2ccccc2O)c1 | – | – | inactive | inactive |
| O=[N+]([O-])c1ccc(N/N=C/c2ccc(O)cc2O)c([N+](=O)[O-])c1 | – | – | inactive | inactive |
| O=[N+]([O-])c1ccc(N/N=C/c2cc([N+](=O)[O-])ccc2O)cc1 | – | – | 62 µg/mL (≈ 205 µM) | 125 µg/mL (≈ 414 µM) |
| O=[N+]([O-])c1ccc(N/N=C/c2ccc(O)cc2O)cc1 | – | – | 1 µg/mL (≈ 3.66 µM) | inactive |
| Oc1c(Br)cc(Br)cc1/C=N/Nc1ccccc1 | – | – | 62 µg/mL (≈ 168 µM) | inactive |
| Oc1ccccc1/C=N/N=C/c1ccccc1O | – | – | inactive | inactive |
| N/N=C/c1cc(Cl)ccc1O | – | – | 31 µg/mL (≈ 182 µM) | 62 µg/mL (≈ 363 µM) |
| COc1ccc(O)c(/C=N/NC(=O)c2ccccc2O)c1 | – | – | 16 µg/mL (≈ 55.9 µM) | 16 µg/mL (≈ 55.9 µM) |
| N/N=C/c1cc(Br)ccc1O | – | – | 62 µg/mL (≈ 288 µM) | 31 µg/mL (≈ 144 µM) |
| N/N=C/c1cc([N+](=O)[O-])ccc1O | – | – | 31 µg/mL (≈ 171 µM) | inactive |
| CC(C)(C)c1cccc(/C=N/NC(=O)c2ccccc2)c1O | – | – | inactive | inactive |
| O=C(N/N=C/c1cc(Cl)cc(Cl)c1O)c1ccccc1 | – | – | 16 µg/mL (≈ 51.8 µM) | 8 µg/mL (≈ 25.9 µM) |
| O=C(N/N=C/c1ccccc1O)c1ccc(O)cc1 | – | – | 4 µg/mL (≈ 15.6 µM) | inactive |
| N/N=C/c1ccc(O)cc1O | – | – | 31 µg/mL (≈ 204 µM) | 62 µg/mL (≈ 407 µM) |
| Oc1ccc(/C=N/Nc2ccccc2)c(O)c1 | – | – | 2 µg/mL (≈ 8.76 µM) | 31 µg/mL (≈ 136 µM) |

| Compound | Activity (Candida albicans [1]) | Activity (Nakaseomyces glabratus [2]) | MIC80 (Nakaseomyces glabratus [3]) | MIC80 (Candida albicans [4]) |
| --- | --- | --- | --- | --- |
| O=C(N/N=C/c1cc(Cl)ccc1O)c1ccc([N+](=O)[O-])cc1 | – | – | 62 µg/mL (≈ 194 µM) | 16 µg/mL (≈ 50 µM) |
| O=[N+]([O-])c1ccc(O)c(/C=N/Nc2ccccc2)c1 | – | – | 16 µg/mL (≈ 62.2 µM) | 31 µg/mL (≈ 121 µM) |
| O=C(N/N=C/c1ccccc1O)c1ccccc1O | – | – | 8 µg/mL (≈ 31.2 µM) | 16 µg/mL (≈ 62.4 µM) |
| O=[N+]([O-])c1ccc(N/N=C/c2cc(Br)cc(Br)c2O)cc1 | – | – | 62 µg/mL (≈ 149 µM) | inactive |
| Oc1ccc(Br)cc1/C=N/Nc1ccccc1 | – | – | 31 µg/mL (≈ 106 µM) | 31 µg/mL (≈ 106 µM) |
| CC(C)(C)c1cccc(/C=N/N)c1O | – | – | 62 µg/mL (≈ 322 µM) | 125 µg/mL (≈ 650 µM) |
| O=C(N/N=C/c1cc(Br)ccc1O)c1ccc(O)cc1 | – | – | 62 µg/mL (≈ 185 µM) | 125 µg/mL (≈ 373 µM) |
| Oc1ccccc1/C=N/Nc1ccccc1 | – | – | 16 µg/mL (≈ 75.4 µM) | 16 µg/mL (≈ 75.4 µM) |
| O=C(N/N=C/c1cc(Cl)cc(Cl)c1O)c1ccc([N+](=O)[O-])cc1 | – | – | 125 µg/mL (≈ 353 µM) | 31 µg/mL (≈ 87.5 µM) |
| Oc1ccc(Cl)cc1/C=N/Nc1ccccc1 | – | – | 31 µg/mL (≈ 126 µM) | 31 µg/mL (≈ 126 µM) |
| O=[N+]([O-])c1ccc(N/N=C/c2cccc(Br)c2O)cc1 | – | – | inactive | inactive |
| O=C(N/N=C/c1cc(Br)ccc1O)c1ccccc1O | – | – | 62 µg/mL (≈ 185 µM) | 8 µg/mL (≈ 23.9 µM) |
| O=C(N/N=C/c1ccc(O)cc1O)c1ccc([N+](=O)[O-])cc1 | – | – | 0.5 µg/mL (≈ 1.66 µM) | inactive |
| O=C(N/N=C/c1cc(Cl)ccc1O)c1ccccc1O | – | – | inactive | 8 µg/mL (≈ 27.5 µM) |
| Oc1c(Cl)cc(Cl)cc1/C=N/Nc1ccccc1 | – | – | 125 µg/mL (≈ 445 µM) | 125 µg/mL (≈ 445 µM) |
| Cc1ccc(O)c(/C=N/NC(=O)c2ccccc2O)c1 | – | – | inactive | 16 µg/mL (≈ 59.2 µM) |
| Oc1c(Br)cccc1/C=N/Nc1ccccc1 | – | – | 16 µg/mL (≈ 55 µM) | 8 µg/mL (≈ 27.5 µM) |
| O=C(N/N=C/c1cc(Cl)ccc1O)c1ccc(O)cc1 | – | – | 62 µg/mL (≈ 213 µM) | inactive |
| O=C(N/N=C/c1cccc(Br)c1O)c1ccccc1 | – | – | 2 µg/mL (≈ 6.27 µM) | 4 µg/mL (≈ 12.5 µM) |
| O=C(N/N=C/c1cc([N+](=O)[O-])ccc1O)c1ccc([N+](=O)[O-])cc1 | – | – | 16 µg/mL (≈ 48.4 µM) | inactive |
| O=C(N/N=C/c1cc(Br)ccc1O)c1ccccc1 | – | – | 2 µg/mL (≈ 6.27 µM) | 2 µg/mL (≈ 6.27 µM) |
| O=[N+]([O-])c1ccc(N/N=C/c2ccccc2O)c([N+](=O)[O-])c1 | – | – | inactive | inactive |
| CC(C)(C)c1cccc(/C=N/NC(=O)c2ccc([N+](=O)[O-])cc2)c1O | – | – | 125 µg/mL (≈ 366 µM) | 31 µg/mL (≈ 90.8 µM) |
